# Assay outcomes deposited in PubChem BioAssay by several laboratories.
# Only some compounds are listed: those with a hit (about 3.4% of all), similar ones and a draw of the others.
# TAAR1 ag: human TAAR1 agonism; Q96RJ0; actives 0.99% (n = 360,000); activation, % at 3 µM; CHO RD-HGA16 TAAR1, Fluo-8 calcium fluorescence; vehicle wells 0%, saturating PEA agonist 100%;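 active means activation above the mean activation of all test compounds in the run plus 3 SD, cut at about 38% in these data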
#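 Assay system: CHO-derived RD-HGA16 cells with stable Gα16 and human TAAR1; timing: 17-24 h seeding, 75 min 37 °C dye, 30 min RT; read-out: % activation from peak over basal fluorescence ratio, DMSO-to-PEA scaled; measured by: kinetic Fluo-8 calcium fluorescence; benchmarks: low control DMSO, high control PEA (EC100); doses: 3 µM single concentration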
# TRPML3 agonist: activates the human TRPML3 channel | AID 1448 | HEK293 TRPML3-YFP, Fluo-8 calcium fluorescence; 100% = the carbachol control signal | activation, % at 3 µM | Q8TDD5 | actives 0.29% (n = 220,000);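 active means activation above its plate's cutoff, the mean activation of the plate's test wells plus 3 SD, cut at about 12% in these data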
# Target sequence (Q8TDD5 whole entry, looked up): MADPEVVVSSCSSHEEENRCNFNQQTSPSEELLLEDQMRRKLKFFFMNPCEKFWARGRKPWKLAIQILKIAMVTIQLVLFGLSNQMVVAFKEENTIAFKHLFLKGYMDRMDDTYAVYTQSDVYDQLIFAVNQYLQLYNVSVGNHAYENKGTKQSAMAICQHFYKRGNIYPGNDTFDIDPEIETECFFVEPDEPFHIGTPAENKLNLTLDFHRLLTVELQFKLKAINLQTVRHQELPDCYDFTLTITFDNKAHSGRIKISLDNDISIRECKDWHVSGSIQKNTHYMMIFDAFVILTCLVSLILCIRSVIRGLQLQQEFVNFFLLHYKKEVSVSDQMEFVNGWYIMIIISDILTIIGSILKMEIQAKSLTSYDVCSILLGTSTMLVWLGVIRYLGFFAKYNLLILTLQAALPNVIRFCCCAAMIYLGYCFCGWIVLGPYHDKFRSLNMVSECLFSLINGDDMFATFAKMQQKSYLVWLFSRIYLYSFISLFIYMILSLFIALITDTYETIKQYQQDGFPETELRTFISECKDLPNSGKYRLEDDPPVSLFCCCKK
#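 system = HEK293 cells stably carrying human TRPML3-YFP | doses = one concentration, 3 µM nominal, 0.3% DMSO | timing = dye loading 1 h 37 °C then 30 min ambient, 125 s read | detection = Fluo-8 calcium dye fluorescence, ex 470-495, em 515-575 nm | benchmarks = high control carbachol 87 µM, low control DMSO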
# zfTRPN1 agonist: activates the zebrafish TRPN1 channel. HEK293 zebrafish TRPN1-YFP, Fluo-8 calcium fluorescence; 100% = response to 87 µM carbachol. activation, % at 3 µM. actives 0.18% (n = 220,000). AID 1424;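 active means activation above its plate's cutoff, the mean activation of test wells on that plate plus 3 SD, cut at about 19% in these data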
#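 Control set: carbachol 87 µM as high control, DMSO as low control; system: HEK293 stable line with zebrafish TRPN1-YFP; read-out: % activation versus carbachol response; detection: intracellular calcium fluorescence with Fluo-8; doses: single test compound dose, 3 µM nominal, 0.3% DMSO; schedule: dye 1 h 37 °C plus 30 min RT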
# GPR7 antag: human neuropeptides B/W receptor 1 antagonism. P48145. GPR7-expressing cells, fluorescence antagonist assay. inhibition, % at 4.4 µM. actives 1.1% (n = 290,000). AID 1861; in the data active means inhibition above about 16%, passing the limit was not always enough;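 further: cells stimulated with the agonist NPW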
# LANA-H2B inh: blocks KSHV LANA binding to histone H2A/H2B. Q9QR71. inhibition, % (no concentration beside the values). AID 2629. cell-free LANA-H2A/H2B peptide, fluorescence polarization. actives 0.6% (n = 320,000); in the data active means inhibition mostly above about 10%, no sharp cut-off; inactive means mostly below about 6.7%
# TAAR1 antag: human TAAR1 antagonism; Q96RJ0; CHO RD-HGA16 TAAR1, Fluo-8 calcium fluorescence, antagonist; inhibition, % at 3 µM; actives 1.5% (n = 360,000); AID 624466;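 active means inhibition above a per-plate cutoff, the mean inhibition of test compounds on that plate plus 3 SD, cut at about 49% in these data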
#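 test system = CHO RD-HGA16 cells bearing hTAAR1 | replication = singlicate | controls = DMSO-only wells and EC80 β-PEA-stimulated wells | reagent = EC80 β-phenethylamine stimulus | read-out basis = percent inhibition of PEA-evoked calcium signal, max/basal emission ratio | schedule = seeding 17-24 h prior, 75-min 37 °C, 30-min RT dye loading | signal = kinetic Fluo-8 calcium fluorescence measurement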
# nonsel antag count: counter-screen for TAAR1 antagonists: nonselective antagonists; shares compounds with TAAR1 antag; counterscreen cell line, calcium fluorescence, antagonist mode; inhibition, % at 3 µM; actives 77% (n = 2,400); in the data active means inhibition above about 22%;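 further: CHO-Ga16 host cells stimulated with ATP at an EC80 level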
# TAAR1 ant conf: human TAAR1 antagonism, confirmed; inhibition, % at 3 µM; shares compounds with TAAR1 antag; TAAR1-expressing cells, fluorescence antagonist read-out; actives 40% (n = 2,400); AID 651785; in the data active means inhibition above about 49%;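 further: CHO-Ga16 host cells challenged with agonist PEA near its EC80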
# Ga16 nonsel ag: counter-screen for TAAR1 antagonists: nonselective Ga16 agonists | shares compounds with TAAR1 antag | Ga16-expressing cells, calcium fluorescence, agonist counterscreen | activation, % at 3 µM | actives 18% (n = 2,400); in the data active means activation above about 12%
# TAAR1 ag counter: activates human TAAR1 in antagonist counter-screen; activation, % at 3 µM; hTAAR1 cell line, fluorescence activation, agonist mode; shares compounds with TAAR1 antag; actives 2% (n = 2,400); in the data active means activation above about 37%;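 further: CHO cells stably expressing TAAR1 with calcium dye readout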
# Numbers stand for hits; i = inactive; nt = no result given.
SMILES,TAAR1 ag,TRPML3 agonist,zfTRPN1 agonist,GPR7 antag,LANA-H2B inh,TAAR1 antag,nonsel antag count,TAAR1 ant conf,Ga16 nonsel ag,TAAR1 ag counter
COc1cc(C)c(C(=O)Oc2cc(C)c(C(=O)O)c(O)c2C)c(O)c1C,i,nt,nt,nt,i,80,48,53,i,i
Nc1cc(Cl)ccc1C(=O)OCC(=O)N1CCCCCC1,i,nt,nt,nt,i,103.3,i,i,i,i
CCc1cc2c(nc1CC)CCCN2S(=O)(=O)c1ccccc1,i,nt,nt,nt,nt,i,nt,nt,nt,nt
COc1ccc(CN(CC(=O)NC2CCCC2)C(=O)CCC(=O)Nc2nc(C)cs2)cc1,i,nt,nt,i,i,i,nt,nt,nt,nt
O=C(NCCc1ccccc1)c1cccc2c1C(=O)c1ccc(N3CCOCC3)cc1S2(=O)=O,i,nt,nt,nt,i,51,24,i,i,i
O=C(Nc1ccc(N2CCN(C(=O)c3ccccc3)CC2)cc1)c1cc2ccccc2o1,i,i,i,i,i,77,44,62,i,i
COc1ccc2cc(/C=C3\SC(=S)NC3=O)c(N3CCOCC3)nc2c1,i,i,i,i,i,53,36,i,i,i
COc1cc(/C=N\NC(=O)c2ccc(-c3ccccc3)cc2)cc(OC)c1OC(C)=O,i,nt,nt,i,i,61,29,i,i,i
COC(=O)C1=C(C)NC(=S)NC1c1ccc(Br)cc1 (centres undefined),i,nt,nt,nt,nt,i,nt,nt,nt,nt
CC(C)(C)NC(=O)NC(=O)COC(=O)Cc1coc2ccc3ccccc3c12,i,i,i,i,i,52,24,i,i,i
O=C(CCc1ccccc1)N[C@@H]1c2ccccc2CC[C@@H]1OCc1ccccc1,i,nt,nt,nt,nt,53,i,i,i,i
C[C@H](NC(=O)c1ccc(Cl)cc1)C(=O)NNC(=O)c1cccs1,i,nt,nt,nt,i,i,nt,nt,nt,nt
O=C(C[n+]1ccc(C(=O)c2ccccc2)cc1)Nc1cccc([N+](=O)[O-])c1,i,nt,nt,nt,nt,i,nt,nt,nt,nt
O=C(NCc1ccc(F)cc1)c1cccc2c1C(=O)c1ccc(N3CCOCC3)cc1S2(=O)=O,i,nt,nt,nt,i,55,27,i,i,i
O=C(N[C@H](C(=O)N1CCC[C@H]1C(=O)NC1CCCC1)C1CCCCC1)c1ccc(Cl)c(Cl)c1,i,nt,nt,nt,nt,i,nt,nt,nt,nt
CCOC(=O)CCP(=O)(O)C(C)(O)c1ccccc1 (centres undefined),i,i,i,i,i,107,i,i,i,i
O=C(Nc1ccc(N2CCOCC2)c(Cl)c1)c1ccc(F)cc1,i,i,i,i,i,63,i,i,i,i
COc1ccc(CCNc2oc(COc3ccccc3Cl)nc2C#N)cc1OC,i,i,i,i,i,64,39,55,i,i
CC(=O)c1ccc(S(=O)(=O)N(C)CCCC(=O)NCc2ccc3c(c2)OCO3)cc1,i,nt,nt,nt,nt,i,nt,nt,nt,nt
COC(=O)C[C@H]1C=C[C@H](NC(=O)c2cccc(F)c2)[C@@H](CO)O1,i,nt,nt,nt,nt,i,nt,nt,nt,nt
Cn1c(N2CCN(C(c3ccccc3)c3ccccc3)CC2)nc2c1c(=O)[nH]c(=O)n2C,i,nt,nt,i,i,67,31,50,13,i
CC(=O)c1c(C)[nH]c(C(=O)Nc2nc(-c3ccc(-c4ccccc4)cc3)cs2)c1C,i,i,i,i,i,93,71,97,27,37
O=C(/C=C/NCc1cccnc1)c1ccc(-c2ccccc2)cc1,i,nt,nt,i,i,i,nt,nt,nt,nt
N#Cc1ccccc1NC(=O)CC1CCCCC1,i,i,i,i,i,i,nt,nt,nt,nt
CC1(C)C(=O)Nc2ccccc2N1C(=O)COC(=O)COc1ccc(C#N)cc1,i,nt,nt,i,i,i,nt,nt,nt,nt
SMILES,TAAR1 ag,TRPML3 agonist,zfTRPN1 agonist,GPR7 antag,LANA-H2B inh,TAAR1 antag,nonsel antag count,TAAR1 ant conf,Ga16 nonsel ag,TAAR1 ag counter
CCCCOCC1CN(CCCC)S(=O)(=O)c2c(cccc2Sc2ccc(OC)c(OC)c2)O1 (centres undefined),i,nt,nt,nt,nt,i,nt,nt,nt,nt
CN(C(=O)c1cn(C)c2ccccc12)c1ccc(Oc2cccnc2)cc1,i,nt,nt,nt,nt,i,nt,nt,nt,nt
C=CCNc1cccc2c1S(=O)(=O)N[C@H](CC(C)C)CO2,i,nt,nt,nt,nt,i,nt,nt,nt,nt
Cc1ccc(CSCCNC(=O)/C=C/c2ccccc2Cl)cc1,i,i,i,i,i,52,25,i,i,i
CCC(CO)N=CC1=C(O)CC(c2ccccc2)CC1=O (centres undefined),i,nt,nt,i,i,i,nt,nt,nt,nt
Cc1ccccc1-n1c(C)nnc1SCc1nc2ccccc2s1,i,i,i,i,i,i,nt,nt,nt,nt
CCC1CN(C(=O)N2CCC(C(=O)NCCc3ccc(OC)cc3OC)CC2)c2ccccc2O1 (centres undefined),i,nt,nt,i,i,56,35,54,i,i
O=C(NCCN1C(=O)S/C(=C\c2ccccc2)C1=O)C1CCN(S(=O)(=O)c2cccs2)CC1,i,i,i,i,i,67,46,52,15,i
CCOC(=O)c1ccc2nc(NC(=O)C(C)C)sc2c1,i,i,i,i,i,i,nt,nt,nt,nt
CCC(=O)N1CCN(c2ccc(NC(=O)COc3ccccc3[N+](=O)[O-])cc2)CC1,i,i,i,i,i,86,32,57,14,i
CN1/C(=C\C(=O)COC(=O)c2ccco2)C(C)(C)c2ccccc21,i,i,i,i,i,i,nt,nt,nt,nt
O=[N+]([O-])c1ccc(S(=O)(=O)Nc2ccc(-c3ccccc3)cc2)cc1,i,nt,nt,nt,nt,i,nt,nt,nt,nt
N#Cc1ccc(-c2c(-c3ccccc3)ncc3cc(F)ccc23)cc1,i,nt,nt,nt,i,58.7,i,i,i,i
CO[C@H]1/C=C/O[C@@]2(C)Oc3c(C)c(O)c4c(O)c(c(C=NN5CCN(C)CC5)c(O)c4c3C2=O)NC(=O)/C(C)=C\C=C\[C@H](C)[C@H](O)[C@@H](C)[C@@H](O)[C@@H](C)[C@H](OC(C)=O)[C@@H]1C,i,nt,nt,nt,i,i,nt,nt,nt,nt
COc1ccc(N2CCN(S(=O)(=O)c3cc(-c4cc(C)no4)ccc3C(C)C)CC2)cc1,i,nt,nt,i,i,i,nt,nt,nt,nt
CCOc1cc(/C=N/NC(=O)C(O)(c2ccccc2)c2ccccc2)ccc1OC(=O)c1ccco1,i,nt,nt,nt,i,80,33,56,i,i
